# According to ChEMBL document CHEMBL4330056, “Synthesis and Cytotoxic and Antiviral Profiling of Pyrrolo- and Furo-Fused 7-Deazapurine Ribonucleosides” (J Med Chem, 2018):
# The source made the active and inactive calls. No cut-off for these calls is given here.
# What was measured:
# [1] = test system: CCRF-CEM; assay: Induction of cell cycle arrest in human CCRF-CEM cells assessed as accumulation at S phase at IC50 concentration after 24 hrs by propidium iodide-staining based flow cytometry (reference value: 41.08%); type: functional
# [2] = test system: CCRF-CEM; assay: Inhibition of RNA synthesis in human CCRF-CEM cells assessed as RNA synthesis level at 5 times IC50 concentration after 24 hrs by BrU incorporation assay (reference value: 49.89%); type: functional; set-up: scale not given: the % may be the effect or the level left
# [3] = test system: CCRF-CEM; assay: Induction of cell cycle arrest in human CCRF-CEM cells assessed as accumulation at G0/G1 phase at IC50 concentration after 24 hrs by propidium iodide-staining based flow cytometry (reference value: 39.70%); type: functional
# [4] = test system: CCRF-CEM; assay: Induction of cell cycle arrest in human CCRF-CEM cells assessed as accumulation at G0/G1 phase at 5 times IC50 concentration after 24 hrs by propidium iodide-staining based flow cytometry (reference value: 39.70%); type: functional
# [5] = test system: CCRF-CEM; assay: Inhibition of mitosis in human CCRF-CEM cells assessed Ser10 H3 phosphorylation positive cells at IC50 concentration after 24 hrs by flow cytometry relative to total cell population (reference value: 1.36%); type: functional; set-up: scale not given: the % may be the effect or the level left
# [6] = test system: HL-60; assay: Antiproliferative activity against human HL60 cells after 72 hrs by XTT assay; type: functional, cell-based; settings: HL-60, 72 h
# [7] = test system: Human orthopneumovirus; assay: Antiviral activity against Human respiratory syncytial virus A2 infected in Hep2 cells assessed as reduction in virus-induced cytopathic effect incubated for 4 days by CellTiter-Glo viability reagent based assay; type: functional, organism-based
# [8] = test system: CCRF-CEM; assay: Induction of cell cycle arrest in human CCRF-CEM cells assessed as accumulation at G2/M phase at 5 times IC50 concentration after 24 hrs by propidium iodide-staining based flow cytometry (reference value: 19.22%); type: functional
# [9] = test system: CCRF-CEM; assay: Induction of cell cycle arrest in human CCRF-CEM cells assessed as accumulation at subG1 phase at IC50 concentration after 24 hrs by propidium iodide-staining based flow cytometry (reference value: 3.45%); type: functional
# [10] = test system: Human alphaherpesvirus 1; assay: Antiviral activity against human herpesvirus 1 HF infected in African green monkey Vero cells assessed as inhibited virus-induced cytopathic effect incubated for 3 days by XTT assay; type: functional, organism-based
# [11] = test system: CCRF-CEM; assay: Inhibition of DNA synthesis in human CCRF-CEM cells assessed as DNA synthesis level at IC50 concentration after 24 hrs by BrdU incorporation assay (reference value: 43.39%); type: functional; set-up: scale not given: the % may be the effect or the level left
# [12] = test system: CCRF-CEM; assay: Inhibition of RNA synthesis in human CCRF-CEM cells assessed as RNA synthesis level at IC50 concentration after 24 hrs by BrU incorporation assay (reference value: 49.89%); type: functional; set-up: scale not given: the % may be the effect or the level left
# [13] = test system: MRC5; assay: Antiproliferative activity against human MRC5 cells after 3 days by MTS assay; settings: MRC5, 72 h
# [14] = test system: Influenza A virus; assay: Antiviral activity against Influenza A virus (A/Mexico/4108/2009(H1N1)) infected in MDCK cells assessed as inhibited virus-induced cytopathic effect incubated for 2 days by XTT assay; type: functional, organism-based
# [15] = Antiproliferative activity against human K562-TAX cells after 3 days by MTS assay; type: functional, cell-based; settings: 72 h
# [16] = test system: HeLa S3; assay: Antiproliferative activity against human HeLaS3 cells after 72 hrs by XTT assay; type: functional, cell-based; settings: HeLa S3, 72 h
# [17] = test system: Hepatitis C virus; assay: Antiviral activity against Hepatitis C virus genotype 1b infected in human Huh-luc replicon cells after 3 days by luciferase assay; type: functional, organism-based, Hepacivirus hominis; settings: subtype 1b, 72 h
# [18] = biological target: T1, Adenosine kinase (Homo sapiens, UniProt P55263); assay: Substrate activity at recombinant human ADK assessed as compound phosphorylation at 50 uM after 20 mins in presence of [3H]-adenosine by UPLC; type: ADME
# [19] = test system: HCT-116; assay: Antiproliferative activity against human HCT116 cells after 3 days by MTS assay; type: functional, cell-based; settings: HCT-116, 72 h
# [20] = test system: Coxsackievirus B3; assay: Antiviral activity against Human coxsackie B3 Nancy infected in human HeLa cells assessed as inhibited virus-induced cytopathic effect incubated for 2 days by XTT assay; type: functional, organism-based
# [21] = test system: A549; assay: Antiproliferative activity against human A549 cells after 3 days by MTS assay; type: functional, cell-based; settings: A549, 72 h
# [22] = Cytotoxicity against human Hep2 cells assessed as reduction in cell viability after 3 days by CellTiter-Glo assay; type: cell-based; settings: HEp-2 cells
# [23] = Antiproliferative activity against human CEM-DNR-bulk cells after 3 days by MTS assay; settings: 72 h
# [24] = test system: U2OS; assay: Antiproliferative activity against human U2OS cells after 3 days by MTS assay; type: functional, cell-based; settings: 72 h
# [25] = test system: HCT-116; assay: Antiproliferative activity against p53 gene knocked out human HCT116 cells after 3 days by MTS assay; type: functional, cell-based; settings: HCT-116, 72 h
# [26] = test system: CCRF-CEM; assay: Antiproliferative activity against human CCRF-CEM cells after 3 days by MTS assay; type: functional, cell-based; settings: 72 h
# [27] = test system: BJ; assay: Antiproliferative activity against human BJ cells after 3 days by MTS assay; settings: 72 h
# [28] = test system: CCRF-CEM; assay: Induction of cell cycle arrest in human CCRF-CEM cells assessed as accumulation at subG1 phase at 5 times IC50 concentration after 24 hrs by propidium iodide-staining based flow cytometry (reference value: 3.45%); type: functional
# [29] = test system: CCRF-CEM; assay: Inhibition of mitosis in human CCRF-CEM cells assessed Ser10 H3 phosphorylation positive cells at 5 times IC50 concentration after 24 hrs by flow cytometry relative to total cell population (reference value: 1.36%); type: functional; set-up: scale not given: the % may be the effect or the level left
# [30] = test system: dengue virus type 2; assay: Antiviral activity against Dengue virus 2 Thailand/16681/84 infected in African green monkey Vero cells assessed as inhibition of virus replication incubated for 3 days by fluorescence microscopy; type: functional, organism-based
# [31] = test system: CCRF-CEM; assay: Inhibition of DNA synthesis in human CCRF-CEM cells assessed as DNA synthesis level at 5 times IC50 concentration after 24 hrs by BrdU incorporation assay (reference value: 43.39%); type: functional; set-up: scale not given: the % may be the effect or the level left
# [32] = biological target: T1, Adenosine kinase; assay: Inhibition of recombinant human ADK using [3H]-adenosine as substrate after 20 mins by TLC scanner-based analysis relative to control
# In short: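 ADK inhibition: 50 μM adenosine substrate with 10 μM test compound and 97 ng enzyme, 20 min at 37 °C.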
# [33] = test system: K562; assay: Antiproliferative activity against human K562 cells after 3 days by MTS assay; type: functional, cell-based; settings: K562, 72 h
# [34] = test system: HepG2; assay: Antiproliferative activity against human HepG2 cells after 72 hrs by XTT assay; type: functional, cell-based; settings: HepG2, 72 h
# [35] = test system: Hepatitis C virus; assay: Antiviral activity against Hepatitis C virus genotype 2a infected in human Huh-luc replicon cells after 3 days by luciferase assay; type: functional, organism-based, Hepacivirus hominis; settings: subtype 2a, 72 h
# [36] = test system: CCRF-CEM; assay: Induction of cell cycle arrest in human CCRF-CEM cells assessed as accumulation at G2/M phase at IC50 concentration after 24 hrs by propidium iodide-staining based flow cytometry (reference value: 19.22%); type: functional
# [37] = test system: CCRF-CEM; assay: Induction of cell cycle arrest in human CCRF-CEM cells assessed as accumulation at S phase at 5 times IC50 concentration after 24 hrs by propidium iodide-staining based flow cytometry (reference value: 41.08%); type: functional
# T1 sequence (P55263 whole entry): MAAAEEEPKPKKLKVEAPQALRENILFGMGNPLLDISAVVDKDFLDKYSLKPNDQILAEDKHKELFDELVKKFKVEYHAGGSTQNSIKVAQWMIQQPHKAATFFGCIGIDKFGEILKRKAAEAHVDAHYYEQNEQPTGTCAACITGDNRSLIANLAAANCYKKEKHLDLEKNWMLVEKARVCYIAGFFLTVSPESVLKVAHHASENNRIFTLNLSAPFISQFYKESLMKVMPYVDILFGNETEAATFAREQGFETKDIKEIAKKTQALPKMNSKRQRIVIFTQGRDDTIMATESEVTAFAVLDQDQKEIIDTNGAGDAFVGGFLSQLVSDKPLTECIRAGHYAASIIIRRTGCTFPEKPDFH
Compound,Activity [1],Activity [2],Activity [3],Activity [4],Activity [5],IC50 [6],Activity [7],Activity [8],Activity [9],Activity [10],Activity [11],Activity [12],IC50 [13],Activity [14],IC50 [15],IC50 [16],EC50 [17],Activity [18],IC50 [19],Activity [20],further results
COc1ncnc2c1c1c(ccn1C)n2[C@@H]1O[C@H](CO)[C@@H](O)[C@H]1O,45.08%,28.3%,37.73%,47.62%,1.48%,1440 nM,inactive,15.4%,3.68%,inactive,31.44%,31.19%,50000 nM,inactive,> 50000 nM,1530 nM,90 nM,47%,360 nM,inactive,IC50 [21]: > 50000 nM; CC50 at 72 h [22]: > 44400 nM; IC50 [23]: > 50000 nM; IC50 [24]: 1300 nM; IC50 [25]: 620 nM; IC50 [26]: 440 nM; IC50 [27]: 4500 nM; Activity [28]: 13.86%; Activity [29]: 1.5%; Activity [30]: inactive; Activity [31]: 12.29%; IC50 [32]: > 10000 nM; IC50 [33]: 510 nM; IC50 [34]: 2590 nM; EC50 [35]: 280 nM; Activity [36]: 17.2%; Activity [37]: 36.98%
COc1ncnc2c1c1occc1n2[C@@H]1O[C@H](CO)[C@@H](O)[C@H]1O,41.82%,4.3%,41.52%,20.54%,0.56%,700 nM,inactive,14.07%,4.23%,inactive,42.65%,25.36%,13400 nM,inactive,300 nM,2310 nM,380 nM,35%,280 nM,inactive,IC50 [21]: 1930 nM; CC50 at 72 h [22]: > 44400 nM; IC50 [23]: 3120 nM; IC50 [24]: 430 nM; IC50 [25]: 300 nM; IC50 [26]: 180 nM; IC50 [27]: 1090 nM; Activity [28]: 6.82%; Activity [29]: 0.58%; Activity [30]: inactive; Activity [31]: 52.74%; IC50 [32]: > 10000 nM; IC50 [33]: 320 nM; IC50 [34]: 2410 nM; EC50 [35]: 290 nM; Activity [36]: 16.65%; Activity [37]: 65.39%
